{"data": "Experimental data pooled from the literature", "UGT1A9": "UDP-glucuronosyltransferase 1A9 (UGT1A9, Homo sapiens, UniProt O60656)", "note": "Each line is one published result; the experiments were not run side by side. pIC50: −log10 of the molar value."}
{"SMILES": "CC(C)(O)c1cn(-c2ccc(-c3cc(F)c(CO)c(S(C)(=O)=O)c3)cc2)c(C(C)(C)c2cccc(F)c2Cl)n1", "test system": "male cynomolgus monkey, plasma", "setting": "intravenous, 1 mg/kg, single dose", "measurement": "clearance", "result": "9.4 mL/min/kg"}
{"SMILES": "N#CC(C(=O)Nc1cccc(C(F)(F)F)c1)=C1Sc2nc3ccc(S(=O)(=O)N4CCCC4)cc3nc2S1", "tested on": "WI-38", "assay": "cell growth or viability, MTT", "setting": "3.125 µM, 24 h", "measurement": "viability", "result": "100%"}
{"SMILES": "N#Cc1cc(NC(=O)[C@H]2c3ccccc3C(=O)N(CC(F)(F)F)[C@@H]2c2cccnc2)ccc1F", "assay": "metabolic stability", "test system": "dog, liver microsomes", "measurement": "half-life", "result": "> 4 h"}
{"SMILES": "CN(CCC(=O)O)C(=O)c1ccc2c(c1)CC[C@@H]1[C@@H]2CC[C@]2(C)C(c3cncc(F)c3)=CC[C@@H]12", "tested on": "UGT1A9", "assay": "enzyme activity, inhibitor", "measurement": "pIC50", "result": "< 4.52"}
{"SMILES": "CON=C(N)c1ccc(-c2ccc(-c3ccc(C(N)=NOC)cc3)o2)cc1", "tested on": "Cytochrome P450 1A1 (CYP1A1, Homo sapiens, UniProt P04798)", "assay": "enzyme activity, substrate", "measurement": "Km", "result": "0.5 µM"}
{"SMILES": "C[C@H](O)c1cc(C(=O)N[C@@H](C)Cn2ccc(-c3ccc(C#N)c(Cl)c3)n2)n[nH]1", "tested on": "UGT1A9", "assay": "enzyme activity, inhibitor", "test system": "human, liver microsomes", "measurement": "pIC50", "result": "< 4.00"}
{"SMILES": "CC(C)(O)c1cn(-c2ccc(-c3ccc(CO)c(S(C)(=O)=O)c3)cc2)c(Cc2ccccc2Cl)n1", "test system": "cynomolgus monkey, plasma", "setting": "intravenous, 0.25 mg/kg, single dose", "measurement": "clearance", "result": "61 mL/min/kg"}
{"SMILES": "O=C1CCCCC1=C1Sc2nc3ccc(S(=O)(=O)N4CCCC4)cc3nc2S1", "tested on": "WI-38", "assay": "cell growth or viability, MTT", "setting": "25 µM, 24 h", "measurement": "viability", "result": "70.8%"}
{"SMILES": "CC(=O)c1cc(C(=O)N[C@@H](C)Cn2ccc(-c3ccc(C#N)c(Cl)c3)n2)[nH]n1", "tested on": "UGT1A9", "assay": "enzyme activity, inhibitor", "test system": "human, liver microsomes", "measurement": "pIC50", "result": "< 4.30"}
